Series [1] has as its system Plasmodium falciparum. Put plainly: Antiplasmodial activity against multidrug-resistant Plasmodium falciparum K1 assessed as [3H]hypoxanthine incorporation after 24 hrs by microtiter plate scintillation counting. The class given is functional, organism-based. The procedure, abridged: (§1)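 K1 multidrug-resistant P. falciparum kept in continuous culture (Trager–Jensen). In vitro activity measured by a microculture radioisotope technique (Desjardins method). The highest level tested was 10 µg/mL.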

Series [2] concerns Mycobacterium tuberculosis. Put plainly: Antitubercular activity against Mycobacterium tuberculosis H37Ra at 200 ug/ml after 4 days by microplate alamar blue assay. The class given is functional, organism-based. The procedure, abridged: (§2)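 M. tuberculosis H37Ra tested in an Alamar Blue microplate assay. Values are given as MIC in µg/mL. The highest level tested was 200 µg/mL.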
Background: Resazurin is reduced to fluorescent resorufin, in cell work by metabolically active cells.

For series [3], the system named is Vero. Put plainly: Cytotoxicity against african green monkey Vero cells at 50 ug/ml by sulforhodamine B assay. Type of series: cell-based. The conditions noted are these: chlorocebus sabaeus. The method in brief:
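African green monkey kidney fibroblasts (Vero) exposed to test material at 50 µg/mL; cell growth read by a colorimetric method (Skehan and coworkers).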
A general note: Sulforhodamine B stains cellular protein and so reports cell mass.

In series [4] the test system is Plasmodium falciparum. Put plainly: Antiplasmodial activity against multidrug-resistant Plasmodium falciparum K1 assessed as [3H]hypoxanthine incorporation at 10 ug/ml after 24 hrs by microtiter plate scintillation counting. Type of series: functional, organism-based. The procedure, abridged: as §1
In series [5] the test system is Vero. Put plainly: Cytotoxicity against african green monkey Vero cells by sulforhodamine B assay. Type of series: cell-based. Conditions: chlorocebus sabaeus. The procedure, abridged:
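Vero cells were described as African green monkey kidney fibroblasts. Read-out was by the colorimetric method of Skehan and coworkers. Compounds were tested up to 50 µg/mL.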

Series [6] concerns Mycobacterium tuberculosis. Put plainly: Antitubercular activity against Mycobacterium tuberculosis H37Ra after 4 days by microplate alamar blue assay. Type of series: functional. Conditions: 96 h. The method in brief:
as §2

The structures appear in SMILES notation. Values after ≈ are worked out from the molar mass of the structure shown. Active and inactive are the calls of the source.

The term IC50 denotes the concentration needed to halve the response being measured. Turning to `C=C1CC[C@@H]2[C@H](c3c(C)c(O)c4c(c31)C(=O)[C@](C)(O)C4)C2(C)C`, in series [1], the half-inhibitory concentration (IC50) was found to be 4.1 µg/mL. Moreover, the result in series [2] was inactive. In addition, the Activity entry in series [3] is “Non-toxic”.

As to `C=C1CC[C@@H]2[C@H](c3c(C)c(O)c4c(c31)C(=O)[C@@](C)(O)C4)C2(C)C`, the outcome in series [4] and in series [2] was inactive. The compound also yielded an IC50 in series [5] of 49.4 µg/mL (≈ 158 µM).

Turning to `C[C@H]1[C@@H](O)O[C@@H]2O[C@@]3(C)CC[C@H]4[C@H](C)CC[C@@H]1[C@@]24OO3` [ARTENIMOL], in series [1], the 50% inhibitory concentration (IC50) amounted to 4 nM.

Usually MIC stands for the smallest concentration in the dilution series that meets the test's criterion for growth inhibition. With `C=C(C)[C@@H]1CC[C@]23CO[C@@]4(OO2)C2=C(C(=O)C(C)=C[C@@H]1[C@@H]23)[C@H](O)[C@H]4C` [CANIOJANE], the results for the IC50 in series [1] and in series [5] were 3.3 µg/mL and 12.9 µg/mL (≈ 37.5 µM), respectively. This compound also came in with an MIC in series [6] of 25 µg/mL (≈ 72.6 µM).

With `Cc1c2ccncc2c(C)c2c1[nH]c1ccccc12` [ELLIPTECINE], the midpoint of inhibition in series [5], the IC50, lay at 0.7 µg/mL (≈ 2.84 µM).

On to `NNC(=O)c1ccncc1` [ISONIAZID], for which inhibition of growth in series [6] (MIC) required 0.1 µg/mL (≈ 0.729 µM).

For `C=C1CC[C@@H]2[C@H](c3c(C)c(O)c4c(c31)C(=O)[C@@H](C)C4)C2(C)C` [JATROPHOLONE A], in series [1], the IC50 came to 5.4 µg/mL. In series [2], the result was inactive. For the same compound, the Activity entry in series [3] is reported as “Non-toxic”.

As to `C=C1CC[C@@H]2[C@H](c3c(C)c(O)c4c(c31)C(=O)[C@H](C)C4)C2(C)C` [JATROPHOLONE B], the result in series [4] and in series [2] was inactive. Further, in series [3], the Activity result is listed as “Non-toxic”.

Consider `NC[C@H]1O[C@H](O[C@H]2[C@H](O)[C@@H](O[C@H]3O[C@H](CO)[C@@H](O)[C@H](N)[C@H]3O)[C@H](N)C[C@@H]2N)[C@H](O)[C@@H](O)[C@@H]1O` [KANAMYCIN], for which, in series [6], it took 2.5 µg/mL (≈ 5.16 µM) to inhibit growth (MIC).

Values taken from ChEMBL document CHEMBL1154804, “Diterpenes, sesquiterpenes, and a sesquiterpene-coumarin conjugate from Jatropha integerrima” (J Nat Prod, 2009).
